The values that follow come from ChEMBL document CHEMBL4513216, “Probing the Open Global Health Chemical Diversity Library for Multistage-Active Starting Points for Next-Generation Antimalarials” (ACS Infect Dis, 2020).

This data set can be described thus: Toxicity liver stage against HepG2, at 10uM. In kind it is cell-based. Details: test concentration 10 uM, cell line HepG2-A16-CD81EGFP. The following applies: human, HepG2-A16-CD81EGFP cells; read-out: INHIBITION
In a few lines: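 Uninfected HepG2-A16-CD81EGFP cells, 3 × 10^3 per well, 1536-well, plated on prespotted compound at 10 μM final, parasite-free screening media added to match infected plates; puromycin 10 μM positive, DMSO 0.5% negative; run in parallel with 48 h PbLuc assay at 37 °C, 5% CO2; viability by CellTiter-Glo luminescence, normalized to controls.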
Turning to `Fc1cccc2c1CCC2NCc1cnc(N2CCOCC2)nc1` (stereo not given), the cytotoxicity at 10 µM was 5.42%.
Under `COc1cc(C)nc(N2CCN(C(=O)CN(C)C3CC3)CC2)n1` stands -4.43%.
As for `O=C(NCc1ccco1)c1cc[n+]([O-])cc1`, the cytotoxicity at 10 µM was determined as 3.33%.
Take `O=C(NCc1cccc(N2CC=CC2)c1)NCC(F)(F)F`: the cytotoxicity at 10 µM stood at 8.89%.
Under `c1ccc2c(c1)COC1(CCCCC1)N2` stands -11.1%; under `CN(C)CCOCc1cncc2c1CCN(Cc1ccccn1)C2`, 2.2%; under `Cc1nn(-c2ccccc2)cc1C(=O)N1CCCC(n2cccn2)C1` (stereo not given), 1.3%.
For `CC(=O)NCCNc1nccc(CCC(F)(F)F)n1`, the cytotoxicity at 10 µM is -146%.
With `Cc1cc(NC2CCC(=O)N(C)C2)n2nccc2n1` (stereo not given), the cytotoxicity at 10 µM was -0.714%.
Turning to `O=C1CO[C@H]2CN(Cc3ccc(C(F)(F)F)cc3)C[C@H]2N1`, the cytotoxicity at 10 µM was -4.63%.
As for `CCn1nccc1CN(C)c1[nH]cnc2nc(C)nc1-2`, the cytotoxicity at 10 µM was -7.97%.
For the compound `CCCN(CCO)S(=O)(=O)c1ccc2[nH]c(=O)[nH]c2c1`, the cytotoxicity at 10 µM was -0.24%.
Consider `CC(C)c1nc2cc(NC(=O)c3n[nH]c4c3CCC4)ccc2n1C`, for which the cytotoxicity at 10 µM is -5.37%.
For the compound `CN(C)C(=O)CN1C[C@H]2CCN(C(=O)C3CCCO3)CC[C@H]2S1(=O)=O` (stereo not given in full), the cytotoxicity at 10 µM stood at 20.6%.
Turning to `CC(C)(C)c1cn2nc(N3CCOC(Cn4cncn4)C3)sc2n1` (stereo not given), the cytotoxicity at 10 µM is -2.63%.
In the case of `CC(=O)N1CCC(NC(=O)N2CCCC2c2ccsc2)CC1` (stereo not given), the cytotoxicity at 10 µM was determined as 0.421%.
Turning to `COc1ccc(-c2noc(CN3CC(n4cc(C)cn4)C3)n2)cc1`, the cytotoxicity at 10 µM was -5.97%.
In the case of `CCc1cnc2c(c1NCc1ccc(OC)cc1)c(=O)n(C)c(=O)n2C`, the cytotoxicity at 10 µM amounted to 5.79%.
For `CN(C)C(=O)CN1C[C@@H]2OCCN(c3ncc(F)cn3)[C@@H]2C1`, the cytotoxicity at 10 µM was -0.756%.
In the case of `CCN(CCn1cccn1)C(=O)CN1C(=O)OC[C@@H]1C(C)C` it was 1.97%.
For `CC(NC(=O)NCCCN(C)S(C)(=O)=O)c1cccc(Cl)c1` (stereo not given), the cytotoxicity at 10 µM was 3.44%.
For the compound `CCc1nc(NC2CCCN(C(=O)c3cccs3)C2)c2cnn(C)c2n1` (stereo not given), the cytotoxicity at 10 µM worked out at 13.9%.
Take `Cc1noc(C)c1NC(=O)NC1CCN(C(=O)OC(C)(C)C)CC1`: the cytotoxicity at 10 µM was 4.77%.
Regarding `CCCn1cnnc1CNC1CSCCSC1`, the cytotoxicity at 10 µM is -7.31%.
As for `CC(NC(=O)NCC1(c2ccc(F)cc2)CC1)c1nncn1C` (stereo not given), the cytotoxicity at 10 µM is -4.75%.
For the compound `Fc1cnc(NCC2Cn3nnc(-c4ccccc4)c3CO2)nc1` (stereo not given), the cytotoxicity at 10 µM is -64.7%.
Take `CN(C)C(=O)N1C[C@@H]2CCCO[C@@H]2[C@H](N(C)Cc2ccco2)C1`: the cytotoxicity at 10 µM was -7.82%.
Under `c1cnnc(N2CCC(c3nnc(Cn4ccnc4)n3C3CC3)CC2)c1` stands 6.71%; under `CN(CC(=O)Nc1cc(C(F)(F)F)c[nH]c1=O)Cc1ccccc1`, 12%; under `CN(C)C(=O)CN1CCn2cc(Cn3cccn3)nc2C1`, 4.96%.
On to `COCCN(Cc1ccoc1)S(=O)(=O)c1cccc(C(F)(F)F)c1`, for which the cytotoxicity at 10 µM was determined as 3.17%.
For `O=S(=O)(c1cccnc1)N1CCN(Cc2nc(-c3cccs3)cs2)CC1`, the cytotoxicity at 10 µM is 27.8%.
Under `Cc1cc(N(C)Cc2noc(C)n2)n2nc(C)c(C)c2n1` stands 14.4%; under `Cn1cccc1C(=O)NC[C@H]1C[C@@H]2CN(C(=O)c3ccno3)C[C@H]2O1`, 0.903%.
For `CCOCCn1c(=O)n(CCC(C)C)c2ncc(C(=O)O)cc21`, the cytotoxicity at 10 µM stood at 2.62%.
`Cc1cc(C(=O)NCC(O)c2ccc(Cl)s2)c(C)o1` (stereo not given): the cytotoxicity at 10 µM is -6.82%.
On to `CN(C)c1cnn(CC(=O)N2Cc3ccccc3C2)c(=O)c1`, for which the cytotoxicity at 10 µM is 4.52%.
Regarding `Cc1csc(CNC(=O)N(C)Cc2ccncc2)n1`, the cytotoxicity at 10 µM was -10.8%.
In the case of `CNC(=O)N1CCC2(CC1)c1ncc(-c3cccc(F)c3)n1CCN2C`, the cytotoxicity at 10 µM worked out at 7.97%.
As to `Cn1cc(CCNC(=O)CCc2ccc3c(c2)OCO3)cn1`, the cytotoxicity at 10 µM was -7.15%.
Consider `O=C1NCCN1C1CCN(CCc2cccs2)CC1`, for which the cytotoxicity at 10 µM is -1.32%.
In the case of `COc1ccc(C(=O)NS(C)(=O)=O)cc1-c1ccccc1` it was -0.0142%.
With `c1cnc(N2CCC(C3CCN(CCCn4cccn4)C3)CC2)nc1` (stereo not given), the cytotoxicity at 10 µM came out at 7.5%.
`CC(C)NC(=O)CN(C)C1CCN(c2ccc(Cl)cn2)CC1`: the cytotoxicity at 10 µM came to 3.5%.
In the case of `O=C1CCCN1CC1CCCCN1C(=O)Nc1cccc(F)c1` (stereo not given), the cytotoxicity at 10 µM is -1.8%.
As to `COCCN1CCCC(c2ccnc3c(C(N)=O)cnn23)C1` (stereo not given), the cytotoxicity at 10 µM came out at 2.05%.
With `OCCc1cn(CC2CCCN(Cc3nccs3)C2)nn1` (stereo not given), the cytotoxicity at 10 µM was -6.51%.
For the compound `CC(C)Oc1cccc(CN2CCC(c3n[nH]c4ncccc34)CC2)c1`, the cytotoxicity at 10 µM is -6.15%.
Under `Cc1ccccc1CCCN1C(=O)CC2(CCSC2)C1=O` (stereo not given) stands -3.45%.
Under `CC(C)C(=O)N1CC[C@H]2N(C)CC[C@@]2(C(=O)Nc2cccnc2)CC1` stands -121%.
`CCOCCCC(=O)Nc1ccc(OCc2noc(C3CC3)n2)cc1`: the cytotoxicity at 10 µM was 44.4%.
`Cc1nnc([C@H]2CC[C@@H]3[C@@H](CCN3CC3CCOCC3)O2)o1`: the cytotoxicity at 10 µM was found to be 10.1%.
As for `Cc1cnn(CCNCc2csc(-c3ccc4c(c3)OCO4)n2)c1`, the cytotoxicity at 10 µM is -6.41%.
With `O=S1(=O)C[C@@H]2[C@H](C1)N(Cc1ccc3ccccc3c1)CCN2CC1CC1`, the cytotoxicity at 10 µM came to 1.99%.
As for `CN(Cc1cc(F)cc2cccnc12)CC1CCN(CCO)CC1`, the cytotoxicity at 10 µM turned out to be 1.9%.
With `CN1CCCN(S(=O)(=O)c2cn(C)cn2)c2cc(Cl)ccc21`, the cytotoxicity at 10 µM was determined as 2.14%.
`Cn1cccc1C(=O)NCc1cn2c(n1)CN(C(=O)c1ccsc1)CC2`: the cytotoxicity at 10 µM was -112%.
Consider `O=C(C1CCCC1)N1CCC(c2ccnc(Nc3cnccn3)n2)C1` (stereo not given), for which the cytotoxicity at 10 µM was -24.6%.
Consider `CC(C)COc1cncc(N(C)C2CCN(c3ncccn3)CC2)n1`, for which the cytotoxicity at 10 µM was 0.583%.
As to `CCc1cnc(N)nc1N[C@@H](C)c1ncccc1C`, the cytotoxicity at 10 µM is -3.94%.
Consider `O=C(C1CCC2(CCN(CC3CCOCC3)CC2)O1)N1CCCCO1` (stereo not given), for which the cytotoxicity at 10 µM is 1.08%.
`Cc1cc2ccncc2n1CC1(O)CCN(C(=O)c2ccccn2)CC1`: the cytotoxicity at 10 µM worked out at 0.166%.
In the case of `COC(=O)C1Cc2nc[nH]c2CN1Cc1ccc(Sc2ncccn2)o1` (stereo not given), the cytotoxicity at 10 µM is -3.94%.
In the case of `Cc1cc(CN2C[C@@H](C)[C@@]3(CCN(C)C3=O)C2)oc1C` it was 8.34%; in that of `CN(Cc1ccc2c(c1)OCCO2)Cc1nc2c(cnn2C)c(=O)[nH]1`, -4.45%; in that of `Cc1cc(CN(C)C(=O)c2cccc(CCC(C)(C)O)c2)no1`, -2.02%.
`CCS(=O)(=O)N1CCC2(CN(c3cccc(C)n3)C2)C1`: the cytotoxicity at 10 µM turned out to be 3.5%.
In the case of `CCNC(=O)C1CCN(c2cc(-c3ccccc3)nc3cc(C)nn23)C1` (stereo not given) it was -2.97%; in that of `Cc1noc(C)c1CN1C[C@@H]2COC[C@H](C(=O)N3CCCO3)[C@@H]2C1`, -66.6%.
As for `CC(=O)Nc1nc(C2CCN(CC(N)=O)CC2)cs1`, the cytotoxicity at 10 µM is -2.76%.
